Converted amounts (≈) assume the structure as drawn. Values belong to the compound of their own block, whether it stands above or below them. The source made the active and inactive calls. The calls are words filed in the database; no cut-off is given here.
What was measured:
[1] = Apparent permeability across human Caco2 cells at 10 uM after 1 hr by LC-MS/MS analysis; type: ADME, cell-based; conditions: Caco-2
[2] = molecular target: Insulin-degrading enzyme (Homo sapiens) (UniProt P14735); assay: Inhibition of human recombinant IDE-mediated insulin hydrolysis assessed as residual insulin level at 100 uM preincubated for 10 mins measured after 30 mins by spectrophotometer analysis
[3] = molecular target: Insulin-degrading enzyme (Homo sapiens) (UniProt P14735); assay: Inhibition of IDE in human SH-SY5Y cells expressing human APP751 with Swedish mutant/human […] assessed as increase of amyloid beta (1 to 40) level after 24 to 48 hrs by ELISA; type: cell-based
Method in brief: (§1)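 SH-SY5Y APPswe and APPwt lines kept in DMEM with 10% fetal calf serum, 2 mM L-glutamine, 5% CO2, 37 °C. Seeded at 1.94 10^5 cells/well and treated 24 h later with vehicle or drug at 0.1 or 10 μM (from 10 mM DMSO stock) for 24 h and 48 h. Medium cleared by centrifugation and assayed by ELISA. Aβ1-42 used 100 μL of medium undiluted; Aβ1-40 used 10 μL diluted 1:10. Duplicates in three independent experiments, normalized to untreated cells.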

[4] = test system: Plasma; assay: Prodrug conversion in mouse plasma assessed as half life of BDM43079 formation at 10 uM by LC-MS/MS analysis; type: ADME, cell-free
[5] = molecular target: T1, Insulin-degrading enzyme (Mus musculus) (UniProt Q9JHR7); assay: Inhibition of IDE in mouse Min6 cells assessed as effect on 11 mM of glucose-induced insulin secretion at 10 uM after 24 hrs by ELISA; type: cell-based
T1 sequence (whole entry): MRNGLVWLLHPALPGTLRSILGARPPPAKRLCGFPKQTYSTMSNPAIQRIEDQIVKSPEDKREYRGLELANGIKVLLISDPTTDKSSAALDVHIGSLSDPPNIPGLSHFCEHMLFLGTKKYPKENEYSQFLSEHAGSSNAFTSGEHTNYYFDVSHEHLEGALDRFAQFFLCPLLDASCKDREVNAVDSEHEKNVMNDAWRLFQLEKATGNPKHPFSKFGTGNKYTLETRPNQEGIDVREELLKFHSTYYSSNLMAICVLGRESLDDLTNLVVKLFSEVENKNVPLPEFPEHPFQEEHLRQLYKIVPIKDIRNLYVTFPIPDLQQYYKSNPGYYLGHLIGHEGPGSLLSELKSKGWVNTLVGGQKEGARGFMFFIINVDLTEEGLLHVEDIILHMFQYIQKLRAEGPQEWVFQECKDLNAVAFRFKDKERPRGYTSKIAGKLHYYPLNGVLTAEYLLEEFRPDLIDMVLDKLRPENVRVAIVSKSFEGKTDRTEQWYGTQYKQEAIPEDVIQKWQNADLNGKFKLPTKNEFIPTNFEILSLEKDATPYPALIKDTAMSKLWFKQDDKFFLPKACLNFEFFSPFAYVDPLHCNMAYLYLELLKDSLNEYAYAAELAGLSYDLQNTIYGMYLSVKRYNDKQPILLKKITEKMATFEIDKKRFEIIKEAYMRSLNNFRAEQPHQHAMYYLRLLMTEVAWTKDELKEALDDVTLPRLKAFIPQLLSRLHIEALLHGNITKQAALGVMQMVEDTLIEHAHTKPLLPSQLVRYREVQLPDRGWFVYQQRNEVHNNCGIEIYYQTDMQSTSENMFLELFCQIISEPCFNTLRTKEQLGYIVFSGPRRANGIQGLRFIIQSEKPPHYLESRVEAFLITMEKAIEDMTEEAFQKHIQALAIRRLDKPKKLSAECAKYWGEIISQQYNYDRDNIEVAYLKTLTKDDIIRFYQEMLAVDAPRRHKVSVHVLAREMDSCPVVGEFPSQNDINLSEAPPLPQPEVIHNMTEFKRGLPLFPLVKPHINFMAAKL

[6] = Solubility of the compound in PBS at pH 7.4; type: physicochemical
[7] = molecular target: T1, Insulin-degrading enzyme (Mus musculus); assay: Inhibition of IDE in mouse Min6 cells assessed as effect on 20 mM of glucose-induced insulin secretion at 10 uM after 24 hrs by ELISA; type: cell-based
[8] = molecular target: T1, Insulin-degrading enzyme (Mus musculus); assay: Inhibition of IDE in mouse Min6 cells assessed as effect on 2.8 mM of glucose-induced insulin secretion at 10 uM after 24 hrs by ELISA; type: cell-based
[9] = Prodrug conversion in IHH cell culture medium assessed as half life of BDM43079 formation at 10 uM by LC-MS/MS analysis; type: ADME, cell-based; conditions: human, hh
Method in brief: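 Conversion to the active acid followed in William's E medium with 10% fetal calf serum.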

[10] = molecular target: Insulin-degrading enzyme (Homo sapiens) (UniProt P14735); assay: Inhibition of IDE in human SH-SY5Y cells expressing human APP751 with Swedish mutant/human […] assessed as effect on APP holoproteins level after 24 to 48 hrs by Western blot
[11] = molecular target: Insulin-degrading enzyme (Homo sapiens) (UniProt P14735); assay: Inhibition of IDE in immortalized human hepatocytes assessed as effect on insulin-induced PEPCK mRNA expression at 10 uM after 24 hrs by quantitative RT-PCR analysis; type: cell-based; parameters: scale not given: the % may be the effect or the level left; conditions: Hepatocyte
[12] = molecular target: Insulin-degrading enzyme (Homo sapiens) (UniProt P14735); assay: Inhibition of IDE in human SH-SY5Y cells expressing human APP751 with Swedish mutant/human […] assessed as increase of amyloid beta (1 to 42) level after 24 to 48 hrs by ELISA; type: cell-based; method in brief: as §1
[13] = PBS-octanol partition coefficient, log D of the compound; type: physicochemical
[14] = molecular target: Insulin-degrading enzyme (Homo sapiens) (UniProt P14735); assay: Inhibition of IDE in human SH-SY5Y cells expressing human APP751 with Swedish mutant/human […] assessed as effect on CTFs level after 24 to 48 hrs by Western blot
[15] = molecular target: T2, Insulin-degrading enzyme (Homo sapiens, UniProt P14735); assay: Inhibition of human recombinant IDE-mediated amyloid beta (16 to 23) hydrolysis using ATTO 655-Cys-Lys-Leu-Val-Phe-Phe-Ala-Glu-Asp-Trp as substrate preincubated for 10 mins measured after 30 mins by spectrophotometer analysis
T2 sequence (P14735 whole entry): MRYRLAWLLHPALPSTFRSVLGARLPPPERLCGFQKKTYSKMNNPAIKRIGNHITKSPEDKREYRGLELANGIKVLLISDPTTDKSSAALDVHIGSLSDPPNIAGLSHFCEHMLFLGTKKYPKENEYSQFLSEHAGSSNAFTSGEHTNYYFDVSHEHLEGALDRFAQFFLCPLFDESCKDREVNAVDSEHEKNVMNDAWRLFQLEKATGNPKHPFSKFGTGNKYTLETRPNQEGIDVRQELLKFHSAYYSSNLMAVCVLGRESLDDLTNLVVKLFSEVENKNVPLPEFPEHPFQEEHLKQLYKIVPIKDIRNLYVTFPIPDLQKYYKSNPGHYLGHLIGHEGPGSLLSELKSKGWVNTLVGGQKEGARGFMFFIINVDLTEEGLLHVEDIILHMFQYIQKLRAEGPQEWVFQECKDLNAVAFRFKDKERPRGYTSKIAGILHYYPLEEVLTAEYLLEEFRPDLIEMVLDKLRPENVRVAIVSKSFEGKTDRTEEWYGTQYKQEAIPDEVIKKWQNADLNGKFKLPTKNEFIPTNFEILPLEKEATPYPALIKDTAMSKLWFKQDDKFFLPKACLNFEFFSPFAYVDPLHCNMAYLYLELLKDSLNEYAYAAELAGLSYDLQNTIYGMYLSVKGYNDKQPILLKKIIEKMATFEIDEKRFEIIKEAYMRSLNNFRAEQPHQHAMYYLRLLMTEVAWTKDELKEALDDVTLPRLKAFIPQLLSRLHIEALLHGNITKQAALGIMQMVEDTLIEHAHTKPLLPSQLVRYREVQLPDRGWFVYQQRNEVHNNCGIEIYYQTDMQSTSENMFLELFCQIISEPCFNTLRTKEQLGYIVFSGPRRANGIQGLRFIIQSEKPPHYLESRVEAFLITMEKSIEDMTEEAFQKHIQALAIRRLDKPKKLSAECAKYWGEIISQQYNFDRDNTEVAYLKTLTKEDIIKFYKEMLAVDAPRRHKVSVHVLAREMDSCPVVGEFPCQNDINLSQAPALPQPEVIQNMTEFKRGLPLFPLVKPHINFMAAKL

[16] = molecular target: T3, Endothelin-converting enzyme 1 (Homo sapiens, UniProt P42892); assay: Inhibition of human recombinant ECE1-mediated amyloid beta hydrolysis after 45 mins by fluorimetry assay
T3 sequence (P42892 whole entry): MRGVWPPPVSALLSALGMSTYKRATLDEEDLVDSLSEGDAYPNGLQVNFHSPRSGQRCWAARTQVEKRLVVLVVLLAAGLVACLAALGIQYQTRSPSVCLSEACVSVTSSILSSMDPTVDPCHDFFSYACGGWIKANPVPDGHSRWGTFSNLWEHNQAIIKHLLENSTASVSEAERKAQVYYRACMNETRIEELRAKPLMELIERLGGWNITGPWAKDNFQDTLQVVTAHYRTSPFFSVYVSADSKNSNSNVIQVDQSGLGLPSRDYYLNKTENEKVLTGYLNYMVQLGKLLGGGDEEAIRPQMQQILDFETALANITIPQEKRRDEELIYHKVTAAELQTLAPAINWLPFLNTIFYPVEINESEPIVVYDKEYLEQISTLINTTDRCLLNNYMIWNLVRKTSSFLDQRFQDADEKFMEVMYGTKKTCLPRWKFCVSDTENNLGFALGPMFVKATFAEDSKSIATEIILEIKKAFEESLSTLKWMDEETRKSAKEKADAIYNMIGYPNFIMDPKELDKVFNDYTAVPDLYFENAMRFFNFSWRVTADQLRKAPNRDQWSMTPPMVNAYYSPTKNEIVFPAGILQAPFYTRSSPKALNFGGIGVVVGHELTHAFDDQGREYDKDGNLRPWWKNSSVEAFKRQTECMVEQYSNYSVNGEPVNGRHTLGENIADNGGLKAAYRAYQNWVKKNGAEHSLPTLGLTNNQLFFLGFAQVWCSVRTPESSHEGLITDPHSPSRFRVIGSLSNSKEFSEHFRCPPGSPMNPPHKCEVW

[17] = molecular target: T4, Interstitial collagenase (Homo sapiens, UniProt P03956); assay: Inhibition of human recombinant MMP1-mediated amyloid beta hydrolysis using DNP-Pro-Cha-Gly- Cys(Me)-His-Ala- Lys(n-Me-Abz)-NH2 as substrate after 40 mins by fluorimetry assay
T4 sequence (P03956 whole entry): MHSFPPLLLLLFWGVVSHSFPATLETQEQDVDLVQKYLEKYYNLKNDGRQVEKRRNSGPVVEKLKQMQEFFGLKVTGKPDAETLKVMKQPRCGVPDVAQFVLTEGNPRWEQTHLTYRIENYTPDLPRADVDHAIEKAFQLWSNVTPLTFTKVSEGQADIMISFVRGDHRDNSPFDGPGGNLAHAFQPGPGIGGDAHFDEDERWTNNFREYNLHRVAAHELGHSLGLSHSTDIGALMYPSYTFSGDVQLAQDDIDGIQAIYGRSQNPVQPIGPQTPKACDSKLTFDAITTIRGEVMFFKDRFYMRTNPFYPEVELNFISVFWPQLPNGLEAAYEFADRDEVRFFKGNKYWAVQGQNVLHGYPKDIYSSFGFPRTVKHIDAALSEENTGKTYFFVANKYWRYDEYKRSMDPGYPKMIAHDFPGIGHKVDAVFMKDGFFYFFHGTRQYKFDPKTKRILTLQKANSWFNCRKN

[18] = molecular target: Angiotensin-converting enzyme (Homo sapiens, UniProt P12821); assay: Inhibition of human ACE-mediated amyloid beta hydrolysis
Angiotensin-converting enzyme, sequence (P12821 whole entry): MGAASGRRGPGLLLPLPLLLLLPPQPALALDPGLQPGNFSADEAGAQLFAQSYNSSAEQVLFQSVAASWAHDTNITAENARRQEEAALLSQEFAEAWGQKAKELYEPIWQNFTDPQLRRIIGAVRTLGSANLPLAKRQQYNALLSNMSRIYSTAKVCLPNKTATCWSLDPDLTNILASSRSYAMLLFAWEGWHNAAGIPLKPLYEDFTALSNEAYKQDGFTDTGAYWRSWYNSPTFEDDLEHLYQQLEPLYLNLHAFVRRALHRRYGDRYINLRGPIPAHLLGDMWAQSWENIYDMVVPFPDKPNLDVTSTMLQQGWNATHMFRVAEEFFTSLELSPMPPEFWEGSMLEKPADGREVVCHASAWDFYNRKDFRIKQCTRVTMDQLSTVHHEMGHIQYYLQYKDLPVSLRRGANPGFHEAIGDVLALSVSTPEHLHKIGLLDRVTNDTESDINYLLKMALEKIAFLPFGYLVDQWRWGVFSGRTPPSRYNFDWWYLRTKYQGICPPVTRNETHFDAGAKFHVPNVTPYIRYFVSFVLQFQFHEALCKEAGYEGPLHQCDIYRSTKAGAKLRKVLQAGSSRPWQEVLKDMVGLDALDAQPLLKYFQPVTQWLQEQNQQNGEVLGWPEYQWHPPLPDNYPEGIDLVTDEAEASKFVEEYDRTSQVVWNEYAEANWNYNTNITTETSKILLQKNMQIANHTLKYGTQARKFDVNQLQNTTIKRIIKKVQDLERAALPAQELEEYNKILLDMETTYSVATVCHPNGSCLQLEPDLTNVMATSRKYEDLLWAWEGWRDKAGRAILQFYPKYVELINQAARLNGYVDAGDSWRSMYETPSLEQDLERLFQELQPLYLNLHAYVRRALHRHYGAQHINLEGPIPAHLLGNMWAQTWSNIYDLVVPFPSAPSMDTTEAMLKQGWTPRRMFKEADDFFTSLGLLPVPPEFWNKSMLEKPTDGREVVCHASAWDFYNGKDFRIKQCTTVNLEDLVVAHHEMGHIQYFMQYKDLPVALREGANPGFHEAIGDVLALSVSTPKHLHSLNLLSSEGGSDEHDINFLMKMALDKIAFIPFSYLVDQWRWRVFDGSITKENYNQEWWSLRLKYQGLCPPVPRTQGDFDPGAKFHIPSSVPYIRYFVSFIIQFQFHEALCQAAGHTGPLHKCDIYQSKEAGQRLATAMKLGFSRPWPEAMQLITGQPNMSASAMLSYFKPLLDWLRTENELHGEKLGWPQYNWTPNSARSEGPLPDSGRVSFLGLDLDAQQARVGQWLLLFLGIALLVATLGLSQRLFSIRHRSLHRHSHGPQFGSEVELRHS

[19] = molecular target: Neprilysin (Homo sapiens, UniProt P08473); assay: Inhibition of human NEP-mediated amyloid beta hydrolysis
Neprilysin, sequence (P08473 whole entry): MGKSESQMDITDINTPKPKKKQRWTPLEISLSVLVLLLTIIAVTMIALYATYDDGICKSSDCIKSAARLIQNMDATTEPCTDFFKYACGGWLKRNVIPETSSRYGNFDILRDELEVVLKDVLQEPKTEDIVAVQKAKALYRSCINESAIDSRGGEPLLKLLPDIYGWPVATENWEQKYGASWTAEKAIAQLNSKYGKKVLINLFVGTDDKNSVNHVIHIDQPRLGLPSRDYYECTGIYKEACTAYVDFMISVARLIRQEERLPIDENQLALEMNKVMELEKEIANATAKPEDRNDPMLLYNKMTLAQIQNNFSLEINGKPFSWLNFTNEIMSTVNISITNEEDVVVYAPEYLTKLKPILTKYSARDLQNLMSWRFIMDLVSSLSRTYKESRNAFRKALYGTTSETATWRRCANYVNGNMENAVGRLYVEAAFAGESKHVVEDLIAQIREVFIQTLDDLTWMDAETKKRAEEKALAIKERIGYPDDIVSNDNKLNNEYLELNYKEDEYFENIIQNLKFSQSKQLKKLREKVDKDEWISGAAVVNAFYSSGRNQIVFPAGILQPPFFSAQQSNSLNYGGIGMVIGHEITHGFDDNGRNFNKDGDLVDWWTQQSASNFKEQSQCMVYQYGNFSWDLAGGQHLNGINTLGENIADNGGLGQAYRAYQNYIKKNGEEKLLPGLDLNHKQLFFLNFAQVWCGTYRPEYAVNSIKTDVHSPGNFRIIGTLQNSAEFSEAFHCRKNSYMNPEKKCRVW

[20] = molecular target: Angiotensin-converting enzyme 2 (Homo sapiens, UniProt Q9BYF1); assay: Inhibition of human recombinant ACE2-mediated amyloid beta hydrolysis using Mca-Tyr-Val-Ala-Asp-Pro-Ala-Lys-(DNP)-OH as substrate after 20 mins by fluorimetry assay
Angiotensin-converting enzyme 2, sequence (Q9BYF1 whole entry): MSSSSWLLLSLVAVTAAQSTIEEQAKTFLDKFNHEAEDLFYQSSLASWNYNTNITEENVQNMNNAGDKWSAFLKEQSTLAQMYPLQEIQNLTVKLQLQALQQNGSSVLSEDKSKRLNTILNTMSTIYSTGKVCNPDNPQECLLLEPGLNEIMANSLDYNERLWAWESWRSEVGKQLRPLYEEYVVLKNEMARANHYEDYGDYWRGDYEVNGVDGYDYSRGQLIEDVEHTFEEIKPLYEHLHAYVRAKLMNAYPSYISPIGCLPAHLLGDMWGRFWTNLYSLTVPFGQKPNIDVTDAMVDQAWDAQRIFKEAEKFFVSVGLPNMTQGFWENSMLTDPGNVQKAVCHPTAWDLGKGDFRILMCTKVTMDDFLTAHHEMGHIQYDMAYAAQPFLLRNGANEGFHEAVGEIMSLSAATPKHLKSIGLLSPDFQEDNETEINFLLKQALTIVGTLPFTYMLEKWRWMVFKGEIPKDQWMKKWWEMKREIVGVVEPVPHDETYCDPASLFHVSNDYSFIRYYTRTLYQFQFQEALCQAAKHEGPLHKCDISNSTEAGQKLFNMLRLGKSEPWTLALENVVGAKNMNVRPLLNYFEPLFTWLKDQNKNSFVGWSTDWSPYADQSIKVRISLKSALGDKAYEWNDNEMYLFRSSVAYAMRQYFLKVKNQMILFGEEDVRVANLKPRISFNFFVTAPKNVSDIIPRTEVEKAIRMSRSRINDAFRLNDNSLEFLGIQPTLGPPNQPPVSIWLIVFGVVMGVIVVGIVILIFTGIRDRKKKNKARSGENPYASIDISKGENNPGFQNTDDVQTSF

[21] = Half life in human liver microsomes at 1 uM by LC-MS/MS analysis; type: ADME
[22] = molecular target: Disintegrin and metalloproteinase domain-containing protein 17 (Homo sapiens, UniProt P78536); assay: Inhibition of human recombinant TACE-mediated amyloid beta hydrolysis after 5 mins by fluorimetry assay
Disintegrin and metalloproteinase domain-containing protein 17, sequence (P78536 whole entry, the tested form may be a part): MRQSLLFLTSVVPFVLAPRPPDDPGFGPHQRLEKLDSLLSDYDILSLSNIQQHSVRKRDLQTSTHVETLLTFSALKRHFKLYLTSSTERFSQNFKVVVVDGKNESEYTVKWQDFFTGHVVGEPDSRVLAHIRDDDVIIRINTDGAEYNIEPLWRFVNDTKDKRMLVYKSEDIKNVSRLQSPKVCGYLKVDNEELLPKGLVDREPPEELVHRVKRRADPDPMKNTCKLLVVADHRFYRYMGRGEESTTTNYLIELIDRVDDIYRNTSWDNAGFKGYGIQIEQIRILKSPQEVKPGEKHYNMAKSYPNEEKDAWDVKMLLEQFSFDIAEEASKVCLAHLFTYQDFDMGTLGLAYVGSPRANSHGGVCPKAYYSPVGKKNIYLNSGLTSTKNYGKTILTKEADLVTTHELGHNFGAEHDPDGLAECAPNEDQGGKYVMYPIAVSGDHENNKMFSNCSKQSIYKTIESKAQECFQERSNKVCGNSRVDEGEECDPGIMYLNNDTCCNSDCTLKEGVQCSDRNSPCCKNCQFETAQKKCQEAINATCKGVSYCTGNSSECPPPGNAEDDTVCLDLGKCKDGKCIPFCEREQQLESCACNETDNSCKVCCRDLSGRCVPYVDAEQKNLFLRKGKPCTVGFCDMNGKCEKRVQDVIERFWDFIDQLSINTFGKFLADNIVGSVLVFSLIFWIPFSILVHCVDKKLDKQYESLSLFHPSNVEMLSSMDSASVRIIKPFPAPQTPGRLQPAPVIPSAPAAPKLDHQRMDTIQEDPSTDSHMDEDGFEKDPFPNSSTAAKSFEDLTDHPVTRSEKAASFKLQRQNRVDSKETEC

[23] = molecular target: Collagenase 3 (Homo sapiens, UniProt P45452); assay: Inhibition of human recombinant MMP13-mediated amyloid beta hydrolysis after 10 mins by fluorimetry assay
[24] = Half life in IHH cell culture medium at 10 uM by LC-MS/MS analysis; type: physicochemical, HH
Method in brief: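 Stability measured in William's E medium with 10% fetal calf serum.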

[25] = Half life in mouse plasma at 10 uM by LC-MS/MS analysis; type: ADME, cell-free

Papp at 1 h, 10 µM [1]: 0.2 ×10⁻⁶ cm/s
Activity [2]: 50%
inhibition [3]: Dose-dependent effect
t1/2 [4]: 6 min
Activity [5]: 78.8 µg/L
solubility [6]: 74 µM (≈ 30.7 µg/mL)
Activity [7]: 132 µg/L
Activity [8]: 21.2 µg/L
t1/2 [9]: 11.3 h
inhibition [10]: inactive
inhibition [12]: Dose-dependent effect
logD [13]: 1.1
inhibition [14]: inactive
IC50 [15]: > 100 µM
SMILES: CNC(=O)[C@H](Cc1c[nH]cn1)NC(=O)CN(CCCc1ccccc1)CC(=O)OC
Activity [11]: 62%

SMILES: CNC(=O)[C@H](Cc1c[nH]cn1)NC(=O)CN(CCCc1ccccc1)CC(=O)O
IC50 [16]: > 100 µM
IC50 [17]: > 100 µM
IC50 [18]: > 100 µM
IC50 [19]: > 100 µM
IC50 [20]: > 100 µM
half-life at 1 µM [21]: > 0.667 h
solubility [6]: 68 µM (≈ 27.3 µg/mL)
IC50 [22]: > 100 µM
IC50 [23]: > 100 µM
half-life at 10 µM [24]: > 24 h
logD [13]: -1.4
half-life at 10 µM [25]: > 48 h

IC50 [15]: > 100 µM
SMILES: COC(=O)[C@H](Cc1ccccc1)NC(=O)CN(CC(=O)O)Cc1ccccc1

Reference: ChEMBL document CHEMBL3232818, “Imidazole-derived 2-[N-carbamoylmethyl-alkylamino]acetic acids, substrate-dependent modulators of insulin-degrading enzyme in amyloid-β hydrolysis” (Eur J Med Chem, 2014)
